Assay outcomes: PubChem BioAssay, several laboratories
Most compounds without a hit are left out; they make up all but 1.5% or so of the library.
RBBP9 inh – human RBBP9 inhibitors, primary screen, biochemical, fluorescence polarization, FP-Rh probe, HTS | Serine hydrolase RBBP9 (Homo sapiens), O75884 | recombinant RBBP9 | inhibition, % at 7.94 µM | 220,000 compounds, 0.2% hits | AID 1515, 2009;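 active means inhibition above the campaign mean of all tested compounds plus 3 SD, cut at about 14% in these data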
Target sequence (O75884 whole entry, looked up): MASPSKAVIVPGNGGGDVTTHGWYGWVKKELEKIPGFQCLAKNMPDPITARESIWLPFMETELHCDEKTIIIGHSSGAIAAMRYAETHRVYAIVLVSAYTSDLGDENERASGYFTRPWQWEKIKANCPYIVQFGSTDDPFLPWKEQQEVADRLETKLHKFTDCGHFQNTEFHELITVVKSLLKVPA
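System: RBBP9 protein | Quantity: 2.5 µM RBBP9 dispensing solution, before mixing | Reagent: FP-Rh probe, 375 nM dispensing solution | Timing: Enzyme-compound preincubation 30 min, then probe labeling 45 min, 25 °C | Measured by: Fluorescence polarization | Read-out: % inhibition | Replication: One well per compound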
PKD1 inh – inhibitors of human PKD1 kinase, biochemical, fluorescence polarization. Serine/threonine-protein kinase D1 (Homo sapiens), Q15139. PKD1 kinase fluorescence polarization assay. inhibition, % (no concentration beside the values). 200,000 compounds, 0.056% hits. AID 797, 2007; in the data active means inhibition above about 50%
PP1 inh – PP1-alpha phosphatase inhibitors, primary screen, counter-screen for PP5 inhibitor project, biochemical, fluorescence, OMFP substrate, single point; 320,000 compounds, 0.9% hits; inhibition, % at 6.7 µM; purified PP1alpha; AID 2235, 2010;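 active means inhibition above the mean inhibition of all tested compounds plus 3 SD, computed separately for each screening campaign, cut at about 15% in these data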
p97 inhibitor – inhibitors of human p97 ATPase, primary screen, biochemical; recombinant p97 ATPase, Kinase-Glo ATP luminescence, 3 h; inhibition, % at 8 µM; 220,000 compounds, 0.42% hits; in the data active means inhibition above about 15%
PP5 primary – PP5 phosphatase inhibitors, primary screen, biochemical, fluorescence; purified PP5c, OMFP substrate fluorescence; inhibition, % at 6.7 µM; 320,000 compounds, 0.18% hits;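 active means inhibition above the campaign's mean inhibition across all tested compounds plus 3 SD, cut at about 9.5% in these data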
Hsp70 activator – Hsp70 transcriptional activators, primary screen, cell-based, HeLa, Hsp70 promoter luciferase, luminescence, 10 µM; activation, % at 10 µM; AID 1203, 2008; HeLa Hsp70 promoter luciferase reporter; scaled: vehicle 0, proteasome-inhibitor control 100%; 200,000 compounds, 0.04% hits;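 active means activation above the mean across all tested compounds plus 3 SD, cutoff set per campaign, cut at about 5.5% in these data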
Each line names hits and unclear results; the compound was inactive in the other large screens.

C/C(CC(=O)NCCc1ccccc1)=N\NC(=O)COc1ccc(Br)cc1	none (no result: RBBP9 inh, PKD1 inh, p97 inhibitor, Hsp70 activator)
Cc1csc2nc(NC(=O)c3ccccc3)sc(=O)c12	none (no result: PKD1 inh, Hsp70 activator)
Cc1ccc(-c2ccc(S(=O)(=O)Nc3cccnc3)cc2)cc1	PP1 inh 16 (no result: RBBP9 inh, PKD1 inh, p97 inhibitor, Hsp70 activator)
Cc1ccc(-n2c(C)cc(=O)cc2C)c(C)c1	none
O=C(/C=C/c1cc[n+](CC(=O)c2ccc3cccc4c3c2CC4)cc1)c1ccc2cccc3c2c1CC3	PP1 inh 46, p97 inhibitor 46, PP5 primary 12 (no result: PKD1 inh, Hsp70 activator)
CC(=O)N1CCN(S(=O)(=O)c2ccc(S(=O)(=O)NCC(C)C)cc2)CC1	PP1 inh 16
CCOC(=O)N1CCN(CCC(=O)Nc2ccc(F)c(F)c2)CC1	none (no result: RBBP9 inh, PKD1 inh, p97 inhibitor, Hsp70 activator)
N#C/C(=C/c1cn(-c2ccccc2)nc1-c1cccc(S(=O)(=O)N2CCCC2)c1)C(=O)NCc1ccco1	PP1 inh 16
COc1ccc(/C=C2\CCCC3C2=NN(C(=O)CSc2n[nH]c(N)n2)C3c2ccc(OC)cc2)cc1 (stereo unspecified)	p97 inhibitor 15
COc1ccc(OC)c(C2C(C(=O)c3cc4ccccc4o3)=C(O)C(=O)N2c2cc(C)on2)c1 (stereo unspecified)	PP1 inh 21
COc1ccc(OCC(=O)N/N=C/C(C)=C/c2ccco2)c(Br)c1	PP1 inh 17 (no result: RBBP9 inh, PKD1 inh, p97 inhibitor, Hsp70 activator)
Nc1c(C(=O)Nc2ccccc2F)sc2nc(-c3ccco3)ccc12	none
O=C(COc1ccc2ccccc2c1)Nc1ccc(S(=O)(=O)N2CCCCCC2)cc1	PP1 inh 17
Cc1cc(N2C(=O)C(=O)/C(=C(/O)c3ccc(F)cc3)C2c2cccc(Br)c2)no1 (stereo unspecified)	PP1 inh 16
CCCCCCCn1c(C)nnc1-c1cnn(C)c1N	none
Cc1ccc(Nc2cc(C)c3ccc(O)cc3n2)cc1C	PP1 inh 17 (no result: PKD1 inh, Hsp70 activator)
O=S(=O)(c1cc(Br)c(Cl)s1)N1CCCC1	none (no result: PKD1 inh, Hsp70 activator)
O=S(=O)(NC1=NCCCCC1)c1ccc2ccccc2c1	none
O=C(C[n+]1ccc2ccccc2c1)c1cccc2ccccc12	none
CCc1nnc(NC(=O)C2Cc3ccccc3CN2S(=O)(=O)c2c(C)c(C)cc(C)c2C)s1 (stereo unspecified)	PP1 inh 17
Cc1ccc2nc(/C(C#N)=C\c3ccc(N4CCOCC4)o3)[nH]c2c1	none
CCOC(=O)N1CCC(NC(=O)c2ccc3c(Cl)c4c(nc3c2)CCCC4)CC1	RBBP9 inh 22
O=C(COc1ccc(F)cc1)Nc1cc(S(=O)(=O)N2CCCCC2)ccc1N1CCCCC1	PP1 inh 16 (no result: RBBP9 inh, PKD1 inh, p97 inhibitor, Hsp70 activator)
COC(=O)C1=C(CCc2ccccc2)NC(=O)NC1c1ccc([N+](=O)[O-])cc1 (stereo unspecified)	none (no result: RBBP9 inh, PKD1 inh, p97 inhibitor, Hsp70 activator)
Oc1c(Br)cc(Br)cc1C=Nc1ccc2[nH]ncc2c1	PP1 inh 90 (no result: PKD1 inh, Hsp70 activator)
N#Cc1c(N)sc(=S)c2c1CCN(Cc1ccccc1)C2	PP1 inh 20 (no result: RBBP9 inh, PKD1 inh, p97 inhibitor, Hsp70 activator)
O=C(COc1ccccc1C(=O)N/N=C\c1ccc(O)c(O)c1)N/N=C/c1ccc(O)c(O)c1	p97 inhibitor 19
N#Cc1c(NC(=O)CSc2ncnc3sccc23)oc(-c2ccco2)c1-c1ccco1	p97 inhibitor 15
COc1ccccc1CN(C(=O)CCl)C(C(=O)NC1CCCCC1)c1ccncc1 (stereo unspecified)	PP1 inh 17
COc1ccc2[nH]c3c(=O)n(Cc4ccc(C(=O)N5CCCC5)cc4)c(=S)[nH]c3c2c1	none
CSc1ccccc1C(=O)C1CCCN(S(=O)(=O)c2c(C)noc2C)C1 (stereo unspecified)	none
COc1ccccc1C1C(C(=O)c2cc3ccccc3o2)=C(O)C(=O)N1c1cc(C)on1 (stereo unspecified)	PP1 inh 20 (no result: RBBP9 inh, PKD1 inh, p97 inhibitor, Hsp70 activator)
